Assay results reported in ChEMBL document CHEMBL1158052, “Tripfordines A-C, sesquiterpene pyridine alkaloids from Tripterygium wilfordii, and structure anti-HIV activity relationships of Tripterygium alkaloids” (J Nat Prod, 2006).
≈ marks a conversion by molar mass, not a printed value. One block for each molecule: values may come before it. Calls of active or inactive are those of the source. The rule behind the calls is not given here.

Legend:
[1] = test system: Human immunodeficiency virus 1; assay: Antiviral activity against HIV1 infected human H9 lymphocytes assessed as suppression of viral replication; type: functional, organism-based
How it was run: (§1)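 EC50 is the sample concentration that suppresses HIV replication by 50%. Cytotoxic IC50 is the concentration toxic to 50% of mock-infected cells. Therapeutic index is IC50 divided by EC50.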

[2] = Therapeutic index, ratio of IC50 for human H9 lymphocytes to EC50 for HIV1; settings: HIV-1, read-out: Ratio IC50/EC50; how it was run: as §1
PC-3 = assay: Cytotoxicity against human PC-3 cells; type: functional, cell-based
A549 = assay: Cytotoxicity against human A549 cells; type: functional, cell-based
LNCaP = assay: Cytotoxicity against human LNCAP cells; type: functional, cell-based
[3] = Cytotoxicity against human AR751 cells; type: functional, cell-based
A-431 = assay: Cytotoxicity against human A431 cells; type: functional, cell-based
HCT-8 = assay: Cytotoxicity against human HCT8 cells; type: functional, cell-based
H9 = assay: Cytotoxicity against mock-infected human H9 lymphocytes; type: cell-based
How it was run: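 Mock-infected cells, run alongside the HIV replication suppression assay, were exposed to test sample. IC50 was taken as the concentration toxic to 50% of the mock-infected cells.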

EC50 [1]: 0.9 µg/mL (≈ 1.04 µM)
SMILES: CC(=O)OC[C@]12[C@H](OC(C)=O)[C@H](OC(C)=O)[C@@H]3[C@@H](OC(=O)c4ccccc4)[C@@]14O[C@@]3(C)COC(=O)c1cccnc1C(C)C(C)C(=O)O[C@@H]([C@H](OC(C)=O)[C@@H]2OC(C)=O)[C@]4(C)O (some centres undefined)

SMILES: CC(=O)OC[C@]12[C@H](OC(C)=O)[C@H](OC(C)=O)[C@@H]3[C@@H](OC(=O)c4ccccc4)[C@@]14O[C@@]3(C)COC(=O)c1cccnc1C(C)C(C)C(=O)O[C@@H]([C@H](OC(=O)c1cccnc1)[C@@H]2OC(C)=O)[C@]4(C)O (some centres undefined)
Activity [1]: inactive

SMILES: CC(=O)OC[C@]12[C@H](OC(C)=O)[C@H](OC(C)=O)[C@@H]3[C@@H](OC(C)=O)[C@@]14O[C@@]3(C)COC(=O)c1cccnc1CCC(C)C(=O)O[C@@H]([C@H](OC(=O)c1ccccc1)[C@@H]2OC(C)=O)[C@]4(C)O (some centres undefined)
Activity [1]: inactive

SMILES: CC(=O)OC[C@]12[C@H](OC(C)=O)[C@H](OC(C)=O)[C@@H]3[C@@H](OC(C)=O)[C@@]14O[C@@]3(C)COC(=O)c1cccnc1CCC(C)C(=O)O[C@@H]([C@H](OC(=O)c1ccco1)[C@@H]2OC(C)=O)[C@]4(C)O (some centres undefined)
Activity [1]: inactive

SMILES: CC(=O)O[C@@H]1[C@@H]2[C@@H](OC(C)=O)[C@@]34O[C@@]2(C)COC(=O)c2cnccc2C(C)C(C)C(=O)O[C@@H]([C@H](OC(C)=O)[C@H](OC(C)=O)[C@@]3(COC(=O)c2ccco2)[C@@H]1OC(C)=O)[C@]4(C)O (some centres undefined)
Activity [1]: inactive

EC50 [1]: 0.2 µg/mL (≈ 0.248 µM)
SMILES: CC(=O)OC[C@]12[C@H](OC(C)=O)[C@H](OC(C)=O)[C@@H]3[C@@H](OC(C)=O)[C@@]14O[C@@]3(C)COC(=O)c1cccnc1C(C)C(C)C(=O)O[C@@H]([C@H](OC(C)=O)[C@@H]2OC(C)=O)[C@]4(C)O (some centres undefined) [EUONYMINE]

SMILES: CC(=O)OC[C@]12[C@H](OC(C)=O)[C@H](OC(C)=O)[C@@H]3[C@@H](OC(C)=O)[C@@]14O[C@@]3(C)COC(=O)c1cccnc1C(C)C(C)C(=O)O[C@@H]([C@H](OC(=O)c1ccccc1)[C@@H]2OC(C)=O)[C@@]4(C)O (some centres undefined) [FORRESTINE]
selectivity ratio [2]: > 208

SMILES: CC(=O)O[C@@H]1[C@@H]2[C@@H](OC(C)=O)[C@@]34O[C@@]2(C)COC(=O)c2cnccc2C(C)C(C)(O)C(=O)O[C@@H]([C@H](OC(C)=O)[C@H](OC(C)=O)[C@@]3(COC(=O)c2ccco2)[C@@H]1OC(C)=O)[C@]4(C)O (some centres undefined) [HYPOGLAUNINE A]
selectivity ratio [2]: > 769

EC50 [1]: 0.1 µg/mL (≈ 0.114 µM)
SMILES: CC(=O)OC[C@]12[C@H](OC(C)=O)[C@H](OC(C)=O)[C@@H]3[C@@H](OC(C)=O)[C@@]14O[C@@]3(C)COC(=O)c1cnccc1C(C)C(C)(O)C(=O)O[C@@H]([C@H](OC(=O)c1ccco1)[C@@H]2OC(C)=O)[C@]4(C)O (some centres undefined) [HYPOGLAUNINE B]
selectivity ratio [2]: > 1000

EC50 [1]: 1 µg/mL (≈ 1.17 µM)
SMILES: CC(=O)OC[C@]12[C@H](OC(C)=O)[C@H](OC(C)=O)[C@@H]3[C@@H](OC(=O)c4ccco4)[C@@]14O[C@@]3(C)COC(=O)c1cccnc1C(C)C(C)C(=O)O[C@@H]([C@H](OC(C)=O)[C@@H]2OC(C)=O)[C@]4(C)O (some centres undefined) [HYPONINE A]

EC50 [1]: 0.1 µg/mL (≈ 0.123 µM)
SMILES: CC(=O)O[C@@H]1[C@H](OC(C)=O)[C@@]2(COC(=O)c3ccco3)[C@H](OC(C)=O)C(=O)[C@@H]3[C@@H](OC(C)=O)[C@@]24O[C@@]3(C)COC(=O)c2cccnc2C(C)C(C)C(=O)O[C@@H]1[C@]4(C)O (some centres undefined) [HYPONINE B]
selectivity ratio [2]: > 1000

SMILES: CC(=O)OC[C@]12[C@H](OC(C)=O)[C@H](OC(C)=O)[C@@H]3[C@@H](OC(C)=O)[C@@]14O[C@@]3(C)COC(=O)c1cccnc1C(C)C(C)C(=O)O[C@@H]([C@H](OC(=O)c1ccco1)[C@@H]2OC(C)=O)[C@]4(C)O (some centres undefined) [HYPONINE F]
selectivity ratio [2]: > 2.8

EC50 [1]: 0.88 µg/mL (≈ 1.15 µM)
SMILES: CC(=O)OC[C@]12[C@H](OC(C)=O)[C@H](OC(C)=O)[C@@H]3[C@@H](O)[C@@]14O[C@@]3(C)COC(=O)c1cccnc1C(C)C(C)C(=O)O[C@@H]([C@H](OC(C)=O)[C@@H]2OC(C)=O)[C@]4(C)O (some centres undefined) [NEOEUONYMINE]
selectivity ratio [2]: > 113

SMILES: CC(=O)OC[C@]12[C@H](OC(C)=O)[C@H](OC(C)=O)[C@@H]3[C@@H](OC(C)=O)[C@@]14O[C@@]3(C)COC(=O)c1cccnc1CCC(C)(O)C(=O)O[C@@H]([C@H](O)[C@@H]2OC(C)=O)[C@@]4(C)O (some centres undefined) [TRIPFORDINE A]
IC50 (PC-3): > 4 µg/mL
IC50 (A549): > 4 µg/mL
IC50 (LNCaP): > 4 µg/mL
EC50 [1]: 13.4 µg/mL (≈ 17.2 µM)
IC50 [3]: > 4 µg/mL
IC50 (A-431): > 4 µg/mL
IC50 (HCT-8): > 4 µg/mL
IC50 (H9): > 25 µg/mL
selectivity ratio [2]: 1.9

SMILES: CC(=O)OC[C@]12[C@H](OC(C)=O)[C@H](OC(C)=O)[C@@H]3[C@@H](O)[C@@]14O[C@@]3(C)COC(=O)c1cccnc1CCC(C)C(=O)O[C@@H]([C@H](OC(C)=O)[C@@H]2OC(C)=O)[C@@]4(C)O (some centres undefined) [TRIPFORDINE B]
IC50 (PC-3): > 4 µg/mL
IC50 (A549): > 4 µg/mL
IC50 (LNCaP): > 4 µg/mL
Activity [1]: inactive
IC50 [3]: > 4 µg/mL
IC50 (A-431): > 4 µg/mL
IC50 (HCT-8): > 4 µg/mL
IC50 (H9): > 25 µg/mL

SMILES: CC(=O)OC[C@]12[C@H](OC(C)=O)[C@H](OC(C)=O)[C@@H]3[C@@H](O)[C@@]14O[C@@]3(C)COC(=O)c1cnccc1C(C)C(C)C(=O)O[C@@H]([C@H](OC(C)=O)[C@@H]2OC(C)=O)[C@@]4(C)O (some centres undefined) [TRIPFORDINE C]
IC50 (PC-3): > 4 µg/mL
IC50 (A549): > 4 µg/mL
IC50 (LNCaP): > 4 µg/mL
Activity [1]: inactive
IC50 [3]: > 4 µg/mL
IC50 (A-431): > 4 µg/mL
IC50 (HCT-8): > 4 µg/mL
IC50 (H9): > 25 µg/mL

EC50 [1]: 2.5 µg/mL (≈ 2.64 µM)
SMILES: COC(=O)C[C@@H]1C(=O)CCC(C)C(=O)O[C@@H]2[C@@H]3[C@@H](OC(C)=O)[C@@]45O[C@@]3(C)COC(=O)c3cccnc3C(C)C(C)C(=O)O[C@@H]([C@H](OC(C)=O)[C@H](OC(C)=O)[C@@]4(COC1=O)[C@@H]2OC(C)=O)[C@]5(C)O (some centres undefined) [TRIPTONINE A]
selectivity ratio [2]: > 39.4

EC50 [1]: < 0.1 µg/mL
SMILES: COC(=O)C[C@@H]1C(=O)CC[C@H](C)C(=O)O[C@@H]2[C@@H]3[C@@H](OC(C)=O)[C@@]45O[C@@]3(C)COC(=O)c3cnccc3[C@@H](C)[C@@H](O)C(=O)O[C@@H]([C@H](OC(C)=O)[C@H](OC(C)=O)[C@@]4(COC1=O)[C@@H]2OC(C)=O)[C@]5(C)O [TRIPTONINE B]
selectivity ratio [2]: > 1000

SMILES: CC(=O)OC[C@]12[C@H](OC(C)=O)[C@H](OC(C)=O)[C@@H]3[C@@H](OC(C)=O)[C@@]14O[C@@]3(C)COC(=O)c1cccnc1CCC(C)(O)C(=O)O[C@@H]([C@H](OC(=O)c1ccccc1)[C@@H]2OC(C)=O)[C@]4(C)O (some centres undefined) [WILFORDINE]
EC50 [1]: < 0.1 µg/mL
selectivity ratio [2]: > 200

SMILES: CC(=O)OC[C@]12[C@H](OC(C)=O)[C@H](OC(C)=O)[C@@H]3[C@@H](OC(C)=O)[C@@]14O[C@@]3(C)COC(=O)c1cccnc1CCC(C)(O)C(=O)O[C@@H]([C@H](OC(=O)c1ccco1)[C@@H]2OC(C)=O)[C@]4(C)O (some centres undefined) [WILFORTRINE]
EC50 [1]: < 0.1 µg/mL
selectivity ratio [2]: > 1000
